Data published in ChEMBL document CHEMBL4118253, “Expedient synthesis and biological evaluation of alkenyl acyclic nucleoside phosphonate prodrugs” (Bioorg Med Chem, 2018).

Assays:
[1] = tested on: Human alphaherpesvirus 1; assay: Antiviral activity against Herpes simplex virus 1 KOS infected in HEL cells assessed as inhibition of virus-induced cytopathicity; type: functional, organism-based; details: Human alphaherpesvirus 1, KOS
[2] = tested on: Human alphaherpesvirus 2; assay: Antiviral activity against Herpes simplex virus 2 G infected in HEL cells assessed as inhibition of virus-induced cytopathicity; type: functional, organism-based; details: Human alphaherpesvirus 2, strain G
[3] = tested on: Human alphaherpesvirus 1; assay: Antiviral activity against acyclovir-resistant thymidine kinase deficient Herpes simplex virus 1 KOS infected in HEL cells assessed as inhibition of virus-induced cytopathicity; type: functional, organism-based; details: Human alphaherpesvirus 1, KOS
[4] = tested on: Vaccinia virus; assay: Antiviral activity against Vaccinia virus infected in HEL cells assessed as inhibition of virus-induced cytopathicity; type: functional, organism-based; details: Orthopoxvirus vaccinia
[5] = tested on: Human adenovirus 2; assay: Antiviral activity against Adenovirus 2 infected in HEL cells assessed as inhibition of virus-induced cytopathicity; type: functional, organism-based; details: Human mastadenovirus C
[6] = tested on: Human coronavirus 229E; assay: Antiviral activity against Human coronavirus 229E infected in HEL cells assessed as inhibition of virus-induced cytopathicity; type: functional, organism-based
[7] = tested on: Human respirovirus 3; assay: Antiviral activity against Parainfluenza virus 3 infected in human HeLa cells assessed as inhibition of virus-induced cytopathicity; type: functional, organism-based; details: Human respirovirus 3, HeLa
[8] = tested on: Mammalian orthoreovirus 1; assay: Antiviral activity against Reovirus-1 infected in human HeLa cells assessed as inhibition of virus-induced cytopathicity; type: functional, organism-based; details: Mammalian orthoreovirus 1, HeLa
[9] = tested on: Vesicular stomatitis virus; assay: Antiviral activity against Vesicular stomatitis virus infected in human HeLa cells assessed as inhibition of virus-induced cytopathicity; type: functional, organism-based
[10] = tested on: Respiratory syncytial virus; assay: Antiviral activity against Respiratory syncytial virus infected in human HeLa cells assessed as inhibition of virus-induced cytopathicity; type: functional, organism-based
[11] = tested on: Influenza A virus; assay: Antiviral activity against Influenza A virus H1N1 infected in MDCK cells assessed as inhibition of virus-induced cytopathicity by MTS assay; type: functional, organism-based
[12] = tested on: Influenza A virus H3N2; assay: Antiviral activity against Influenza A virus H3N2 infected in MDCK cells assessed as inhibition of virus-induced cytopathicity by MTS assay; type: functional, organism-based
[13] = tested on: Influenza B virus; assay: Antiviral activity against Influenza B virus infected in MDCK cells assessed as inhibition of virus-induced cytopathicity by MTS assay; type: functional, organism-based
[14] = tested on: Human alphaherpesvirus 3; assay: Antiviral activity against thymidine kinase expressing Varicella-Zoster virus infected in HEL cells assessed as reduction in virus plaque formation; type: functional, organism-based; details: Human alphaherpesvirus 3, HEL
[15] = tested on: Human alphaherpesvirus 3; assay: Antiviral activity against thymidine kinase deficient Varicella-Zoster virus infected in HEL cells assessed as reduction in virus plaque formation; type: functional, organism-based; details: Human alphaherpesvirus 3, HEL
[16] = tested on: Human betaherpesvirus 5; assay: Antiviral activity against Human cytomegalovirus AD169 infected in HEL cells assessed as inhibition of virus-induced cytopathicity; type: functional, organism-based; details: Human betaherpesvirus 5, AD169, HEL
[17] = tested on: Human betaherpesvirus 5; assay: Antiviral activity against Human cytomegalovirus Davis infected in HEL cells assessed as inhibition of virus-induced cytopathicity; type: functional, organism-based; details: Human betaherpesvirus 5, Davis
[18] = Cytotoxicity against HEL cells assessed as alteration of cell morphology by microscopic analysis; type: cell-based; details: human
Procedure, shortened: (§1)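 The value is the minimal cytotoxic concentration (MCC), the lowest concentration that causes a microscopically visible change in cell morphology. It was read in the same HEL or Vero cell cultures used for the antiviral tests.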

[19] = tested on: Sindbis virus; assay: Antiviral activity against Sindbis Virus infected in African green monkey Vero cells assessed as inhibition of virus-induced cytopathicity; type: functional, organism-based
[20] = tested on: Coxsackievirus B4; assay: Antiviral activity against Coxsackie virus B4 infected in African green monkey Vero cells assessed as inhibition of virus-induced cytopathicity; type: functional, organism-based; details: Enterovirus B
[21] = tested on: Punta Toro virus; assay: Antiviral activity against Punta Toro virus infected in African green monkey Vero cells assessed as inhibition of virus-induced cytopathicity; type: functional, organism-based
[22] = tested on: Yellow fever virus; assay: Antiviral activity against Yellow fever virus infected in African green monkey Vero cells assessed as inhibition of virus-induced cytopathicity; type: functional, organism-based
[23] = Cytotoxicity against African green monkey Vero cells assessed as alteration of cell morphology by microscopic analysis; type: cell-based; details: chlorocebus sabaeus; procedure, shortened: as §1
[24] = Half life in human serum by 31P NMR analysis; type: ADME, cell-free
[25] = Half life in rat serum by 31P NMR analysis; type: ADME, cell-free
[26] = Cytotoxicity against human HeLa cells assessed as alteration of cell morphology by microscopic analysis; type: cell-based
[27] = Cytotoxicity against MDCK cells assessed as alteration of cell morphology by microscopic analysis; type: cell-based, Canis lupus familiaris; details: dog
[28] = tested on: Influenza A virus; assay: Antiviral activity against Influenza A virus H1N1 infected in MDCK cells assessed as inhibition of virus-induced visual cytopathicity; type: functional, organism-based
[29] = tested on: Influenza A virus H3N2; assay: Antiviral activity against Influenza A virus H3N2 infected in MDCK cells assessed as inhibition of virus-induced visual cytopathicity; type: functional, organism-based
[30] = tested on: Influenza B virus; assay: Antiviral activity against Influenza B virus infected in MDCK cells assessed as inhibition of virus-induced visual cytopathicity; type: functional, organism-based

Compound	EC50 [1]	EC50 [2]	EC50 [3]	EC50 [4]	EC50 [5]	EC50 [6]	EC50 [7]	EC50 [8]	EC50 [9]	EC50 [10]	EC50 [11]	EC50 [12]	EC50 [13]	EC50 [14]	EC50 [15]	EC50 [16]	EC50 [17]	MCC [18]	EC50 [19]	EC50 [20]	also measured
C/C(=C\CP(=O)(N[C@@H](C)C(=O)OC(C)C)Oc1cccc2c1CCCC2)Cn1cc(C)c(=O)[nH]c1=O (stereo not given in full)	> 100 µM	> 100 µM	> 100 µM	> 100 µM	> 100 µM	> 100 µM	> 100 µM	> 100 µM	> 100 µM	> 100 µM	> 100 µM	> 100 µM	> 100 µM	58.5 µM	53.5 µM	> 100 µM	> 20 µM	> 100 µM	> 100 µM	> 100 µM	EC50 [21]: > 100 µM; EC50 [22]: > 100 µM; MCC [23]: ≥ 20 µM; t1/2 [24]: > 12 h; t1/2 [25]: > 12 h; MCC [26]: ≥ 20 µM; MCC [27]: > 100 µM; EC50 [28]: > 100 µM; EC50 [29]: > 100 µM; EC50 [30]: > 100 µM
C/C(=C\CP(=O)(N[C@@H](C)C(=O)OC(C)C)Oc1cccc2c1CCCC2)Cn1ccc(=O)[nH]c1=O (stereo not given in full)	> 100 µM	> 100 µM	> 100 µM	> 100 µM	> 100 µM	> 100 µM	> 100 µM	> 100 µM	> 100 µM	> 100 µM	> 100 µM	> 100 µM	> 100 µM	29.9 µM	71.5 µM	> 100 µM	> 100 µM	> 100 µM	> 100 µM	> 100 µM	EC50 [21]: > 100 µM; EC50 [22]: > 100 µM; MCC [23]: > 100 µM; MCC [26]: > 100 µM; MCC [27]: > 100 µM; EC50 [28]: > 100 µM; EC50 [29]: > 100 µM; EC50 [30]: > 100 µM
C/C(=C\CP(=O)(N[C@@H](C)C(=O)OCc1ccccc1)Oc1ccccc1)Cn1ccc(=O)[nH]c1=O (stereo not given in full)	> 100 µM	> 100 µM	> 100 µM	> 100 µM	> 100 µM	> 100 µM	> 100 µM	> 100 µM	> 100 µM	> 100 µM	> 100 µM	> 100 µM	> 100 µM	> 100 µM	> 100 µM	> 100 µM	> 100 µM	> 100 µM	> 100 µM	> 100 µM	EC50 [21]: > 100 µM; EC50 [22]: > 100 µM; MCC [23]: > 100 µM; MCC [26]: > 100 µM; MCC [27]: > 100 µM; EC50 [28]: > 100 µM; EC50 [29]: > 100 µM; EC50 [30]: > 100 µM
C/C(=C\CP(=O)(N[C@@H](C)C(=O)OCc1ccccc1)Oc1ccccc1)Cn1cc(C)c(=O)[nH]c1=O (stereo not given in full)	> 100 µM	> 100 µM	> 100 µM	> 100 µM	> 100 µM	> 100 µM	> 100 µM	> 100 µM	> 100 µM	> 100 µM	> 100 µM	> 100 µM	> 100 µM	55.7 µM	46.7 µM	> 100 µM	> 100 µM	> 100 µM	> 100 µM	> 100 µM	EC50 [21]: > 100 µM; EC50 [22]: > 100 µM; MCC [23]: > 100 µM; MCC [26]: > 100 µM; MCC [27]: > 100 µM; EC50 [28]: > 100 µM; EC50 [29]: > 100 µM; EC50 [30]: > 100 µM
C/C(=C/CP(=O)(N[C@@H](C)C(=O)OC(C)C)Oc1cccc2c1CCCC2)Cn1ccc(=O)[nH]c1=O (stereo not given in full)	> 100 µM	> 100 µM	> 100 µM	> 100 µM	> 100 µM	> 100 µM	> 100 µM	> 100 µM	> 100 µM	> 100 µM	100 µM	> 100 µM	> 100 µM	58.5 µM	100 µM	> 20 µM	54.7 µM	100 µM	> 100 µM	> 100 µM	EC50 [21]: > 100 µM; EC50 [22]: > 100 µM; MCC [23]: > 100 µM; MCC [26]: > 100 µM; MCC [27]: 100 µM; EC50 [28]: > 100 µM; EC50 [29]: > 100 µM; EC50 [30]: > 100 µM
C/C(=C/CP(=O)(N[C@@H](C)C(=O)OC(C)C)Oc1cccc2ccccc12)Cn1cc(C)c(=O)[nH]c1=O (stereo not given in full)	> 100 µM	> 100 µM	> 100 µM	> 100 µM	> 100 µM	> 100 µM	> 100 µM	> 100 µM	> 100 µM	> 100 µM	> 100 µM	> 100 µM	> 100 µM	39.9 µM	41.6 µM	> 20 µM	44.7 µM	100 µM	> 100 µM	> 100 µM	EC50 [21]: > 100 µM; EC50 [22]: > 100 µM; MCC [23]: ≥ 20 µM; MCC [26]: ≥ 20 µM; MCC [27]: 100 µM; EC50 [28]: > 100 µM; EC50 [29]: > 100 µM; EC50 [30]: > 100 µM
